Experimental findings from ChEMBL document CHEMBL5705901, “Exploiting selective BCL-2 family inhibitors to dissect cell survival dependencies and define improved strategies for cancer therapy” (Sci Transl Med, 2015) are described below.

A word on the TGI: it is how far tumour growth fell short of that in controls.

Active and inactive are the calls of the source. The calls are words filed in the database; no cut-off is given here.

In data set [1] the test system is ZR-75-1. The experiment in a line: Induction of apoptosis in human ZR-75-1 cells assessed as poly(ADP-ribose) polymerase cleavage incubated for 48 hrs in presence of docetaxel by immunoblot analysis. The class given is functional, cell-based. In general terms: In western blotting, separated proteins are transferred to a membrane and probed.
The subject of the next data set is MDA-MB-468. The experiment in a line: Induction of apoptosis in human MDA-MB-468 cells assessed as poly(ADP-ribose) polymerase cleavage incubated for 48 hrs in presence of docetaxel by immunoblot analysis. The class given is functional, cell-based.
A further data set has as its system MCF7. The experiment in a line: Induction of apoptosis in human MCF7 cells expressing luciferase assessed as accumulation of cells with sub-G0-G1 DNA content at 1 uM incubated for 48 hrs in presence of docetaxel by flow cytometric analysis. Type of data set: functional, cell-based.
Data set [2] deals with MDA-MB-231. Put plainly: Induction of apoptosis in human MDA-MB-231 cells assessed as accumulation of cells with sub-G0-G1 DNA content at 1 uM incubated for 48 hrs in presence of docetaxel by flow cytometric analysis. The class given is functional, cell-based. Background: Flow cytometry measures light scatter and fluorescence of single cells or particles in a stream.
The subject of the next data set is BT-474. Put plainly: Induction of apoptosis in human BT-474 cells assessed as accumulation of cells with sub-G0-G1 DNA content at 1 uM incubated for 48 hrs in presence of docetaxel by flow cytometric analysis. The class given is functional, cell-based.
A further data set has as its system HCC1500. The experiment in a line: Induction of apoptosis in human HCC1500 cells assessed as accumulation of cells with sub-G0-G1 DNA content at 1 uM incubated for 48 hrs in presence of docetaxel by flow cytometric analysis. Type of data set: functional, cell-based.
Data set [3] is described as follows: Inhibition of granulocyte colony formation in human bone marrow cells at 0.1 to 20 uM incubated for 14 to 16 days in presence of docetaxel by light microscopic analysis. The class given is toxicity, cell-based. As to conditions: bone marrow cell, dose lower 0.1 µM, time lower 14 day, dose upper 20 µM, time upper 16 day. The method in brief: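 Human bone marrow granulocyte colony-forming assay in semisolid medium, increasing inhibitor concentrations ± 5 nM docetaxel; colonies counted by light microscopy after 14 days; triplicate means with SD; combinations compared with docetaxel alone by Student's t test.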

In data set [4] the test system is MDA-MB-231. The experiment in a line: Synergistic antiproliferative activity against human MDA-MB-231 cells assessed as reduction in cell viability by measuring bliss sum score incubated for 72 hrs in presence of docetaxel by CellTiter-Glo cell vaibility assay. Type of data set: functional.
Data set [5] relates to ZR-75-1. Put plainly: Synergistic antiproliferative activity against human ZR-75-1 cells assessed as reduction in cell viability by measuring bliss sum score incubated for 72 hrs in presence of docetaxel by CellTiter-Glo cell vaibility assay. The class given is functional.
In the next data set the test system is HCC1569. Put plainly: Synergistic antiproliferative activity against human HCC1569 cells assessed as reduction in cell viability by measuring bliss sum score incubated for 72 hrs in presence of docetaxel by CellTiter-Glo cell vaibility assay. The class given is functional. For orientation: Cellular ATP, detected with luciferase, serves as a proxy for viable cell number.

For another data set, the system named is BT-20. The experiment in a line: Synergistic antiproliferative activity against human BT-20 cells assessed as reduction in cell viability by measuring bliss sum score incubated for 72 hrs in presence of docetaxel by CellTiter-Glo cell vaibility assay. Type of data set: functional.
The subject of another data set is SW1573. The experiment in a line: Synergistic antiproliferative activity against human SW1573 cells assessed as reduction in cell viability by measuring bliss sum score incubated for 72 hrs in presence of docetaxel by CellTiter-Glo cell vaibility assay. The class given is functional.
The next data set relates to NCI-H838. Put plainly: Synergistic antiproliferative activity against human NCI-H838 cells assessed as reduction in cell viability by measuring bliss sum score incubated for 72 hrs in presence of docetaxel by CellTiter-Glo cell vaibility assay. Type of data set: functional.
A further data set concerns OVCAR-5. The experiment in a line: Synergistic antiproliferative activity against human OVCAR-5 cells assessed as reduction in cell viability by measuring bliss sum score incubated for 72 hrs in presence of docetaxel by CellTiter-Glo cell vaibility assay. The class given is functional.
For another data set, the system named is ZR-75-30. Put plainly: Antagonistic antiproliferative activity against human ZR-75-30 cells assessed as reduction in cell viability by measuring bliss sum score incubated for 72 hrs in presence of docetaxel by CellTiter-Glo cell vaibility assay. Type of data set: functional.
The next data set has as its system HCC2218. The experiment in a line: Antagonistic antiproliferative activity against human HCC2218 cells assessed as reduction in cell viability by measuring bliss sum score incubated for 72 hrs in presence of docetaxel by CellTiter-Glo cell vaibility assay. The class given is functional.
Data set [6] has as its system EBC-1. Put plainly: Antagonistic antiproliferative activity against human EBC-1 cells assessed as reduction in cell viability by measuring bliss sum score incubated for 72 hrs in presence of docetaxel by CellTiter-Glo cell vaibility assay. The class given is functional.
For data set [7], the system named is MDA-MB-231. Put plainly: Synergistic antitumor activity against LC3 positive human MDA-MB-231 cells xenografted in SCID mouse assessed as tumor growth delay at 25 mg/kg, po coadministered with docetaxel once daily for 14 days relative to control. As to conditions: time 14 day. Type of data set: functional. The method in brief: (§1)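 MDA-MB-231 LC3 metastatic breast cancer xenograft, 10 mice per group, with a vehicle control. Dosing: oral agent 25 mg/kg daily for 14 days; docetaxel 7.5 mg/kg iv once; combination gives both regimens. Mean tumor volumes tracked. TGImax = 100(1 − Tv/Cv) from mean treated vs control volumes. TGD = 100(T/C − 1) from median times to reach 1 cm3.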

Data set [8] concerns MDA-MB-231. The experiment in a line: Antitumor activity against LC3 positive human MDA-MB-231 cells xenografted in SCID mouse assessed as maximum tumor growth inhibition at 25 mg/kg, po administered daily for 14 days relative to control. The class given is functional. As to conditions: MDA-MB-231, 336 h, time 14 day, read-out: TGI. Summed up: as §1
Data set [9] can be described thus: Toxicity in po dosed SCID-bg mouse assessed as body weight loss relative to control. As to conditions: in vivo. Type of data set: organism-based.
The next data set relates to NCI-H747. Put plainly: Antitumor activity against human NCI-H747 cells xenografted in po dosed SCID-bg mouse assessed as tumor growth delay relative to control. Type of data set: functional. The method in brief:
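Tumor volume-based endpoints. TGD = 100(T/C − 1), where T and C are the median times for the treated and control groups to reach 1 cm3. Groups were five mice for NCI-H747 and OVCAR-5 and eight for NCI-H358. Docetaxel was given intravenously and the test agent orally.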

The test system of data set [10] is A549. The experiment in a line: Antitumor activity against 3 times passaged human A549 cells xenografted in po dosed SCID mouse assessed as maximum tumor growth inhibition relative to control. Type of data set: functional.
In data set [11] the test system is A549. The experiment in a line: Synergistic antitumor activity against 3 times passaged human A549 cells xenografted in po dosed SCID mouse assessed as maximum tumor growth inhibition in presence of docetaxel relative to control. Type of data set: functional. Summed up:
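Xenografts dosed with oral inhibitor plus intravenous docetaxel. TGImax = 100(1 − Tv/Cv), from mean treated and control tumor volumes; TGD = 100(T/C − 1), from median times to reach 1 cm3. Group size 5 mice (NCI-H747, A549-FP3, EBC-1, OVCAR-5), 8 (NCI-H358), 10 (NCI-H1650).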

For data set [12], the system named is EBC-1. The experiment in a line: Antitumor activity against human EBC-1 cells xenografted in po dosed SCID-bg mouse assessed as maximum tumor growth inhibition relative to control. Type of data set: functional.
Data set [13] deals with EBC-1. The experiment in a line: Antitumor activity against human EBC-1 cells xenografted in po dosed SCID-bg mouse assessed as tumor growth delay relative to control. The class given is functional.
Data set [14] in a line: Toxicity in po dosed SCID mouse assessed as tolerance in presence of docetaxel. Type of data set: organism-based. As to conditions: in vivo.
Data set [15] in a line: Toxicity in Sprague-Dawley rat assessed as inhibition of […] by measuring reduction in circulating platelets at 7 mg/kg, po administered daily for 5 days and measured on day 6 by microscopic analysis. The class given is organism-based. As to conditions: in vivo, 144 h, time 6 day. The method in brief: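 Male Sprague-Dawley rats, n = 10 per group: docetaxel 5 mg/kg i.v. once, or oral inhibitor daily for 5 days (30, 50 or 7 mg/kg depending on agent), alone or combined with docetaxel, against vehicles. Total neutrophil and platelet counts in blood collected on day 6; Tukey-Kramer test versus vehicle.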

For `CC1(C)CCC(c2ccc(Cl)cc2)=C(CN2CCN(c3ccc(C(=O)NS(=O)(=O)c4ccc(N[C@H](CCN5CCOCC5)CSc5ccccc5)c(S(=O)(=O)C(F)(F)F)c4)cc3)CC2)C1` [NAVITOCLAX], the result with ZR-75-1 [1], in the data set with MDA-MB-468, in the data set on MCF7, with MDA-MB-231 [2], with BT-474 and in the data set with HCC1500 was Active. The Activity result in [3] is listed as “Toxic”.

`CN(C)CC#Cc1ccc(OCCCc2sc(N3CCc4cccc(C(=O)Nc5nc6ccccc6s5)c4C3)nc2C(=O)O)c(F)c1` [A-1155463]: the Activity_index is on record as 277 with MDA-MB-231 [4]; 103 in the data set with ZR-75-1 [5]; 185 in the data set with HCC1569; 260 in the data set on BT-20; 461 with SW1573; 128 in the data set on NCI-H838. For the same compound, the Activity_index is 706 in the data set on OVCAR-5, -265 in the data set with ZR-75-30, -250 in the data set on HCC2218 and -103 with EBC-1 [6].

As for `Cc1c(-c2ccc(N3CCc4cccc(C(=O)Nc5nc6ccccc6s5)c4C3)nc2C(=O)O)cnn1CC12CC3CC(CC(C3)C1)C2`, the Activity in the data set on MDA-MB-231 [7] is 141%; in data set [9], less than 9%; in the data set with NCI-H747, 33%; in the data set with EBC-1 [13], 22%; in [14], “Non-Toxic”; in data set [15], “Toxic”. The inhibition in vivo at 25 mg/kg with MDA-MB-231 [8] was determined as 55%. Besides, the TGI with A549 [10] is 67%; in the data set with A549 [11] it was 74%; in the data set with EBC-1 [12], 52%.
